# ChEMBL document CHEMBL1155097, “T-type Ca2+ channel blockers suppress the growth of human cancer cells” (Bioorg Med Chem Lett, 2008)
# Experiments:
# HT-29 = experiment: Growth inhibition of human HT29 cells after 72 hrs by SRB assay; assay type: functional; settings: HT-29, 72 h
# Outline: (§1)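 Cells seeded in 96-well plates, in exponential growth at time of sample addition; various concentrations added in triplicate, 37 °C, 5% CO2, 72 h. Fixed with formalin 30 min at room temperature, tap-water washed, stained with 0.4% SRB 30 min, washed with 1% acetic acid, dye solubilized in 10 mM unbuffered Tris base; OD at 520 nm. GI50 from dose–response curve, three independent experiments.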
# A549 = experiment: Growth inhibition of human A549 cells after 72 hrs by SRB assay; assay type: functional; settings: A549, 72 h; outline: as §1
# DU-145 = experiment: Growth inhibition of human DU145 cells after 72 hrs by SRB assay; assay type: functional; settings: DU-145, 72 h; outline: as §1
# SK-MEL-2 = experiment: Growth inhibition of human SK-MEL-2 cells after 72 hrs by SRB assay; assay type: functional; settings: SK-MEL-2, 72 h; outline: as §1
# SK-OV-3 = experiment: Growth inhibition of human SKOV3 cells after 72 hrs by SRB assay; assay type: functional; settings: SK-OV-3, 72 h; outline: as §1
# Mus musculus = experiment: Acute toxicity in ICR CD1 mouse assessed as mortality at 1000 mg/kg, po after 5 days; assay type: organism-based; design: dose 1000 mg/kg, route oral; settings: in vivo, 120 h
# Outline: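 Single oral dose given as a corn oil mixture to two CD-1 (ICR) mice, with mortality monitored over 5 days.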
# [1] = target: Voltage-dependent T-type calcium channel subunit alpha-1G (Homo sapiens, UniProt O43497); experiment: Inhibition of T-type calcium channel Cav3.1 alpha1G expressed in HEK293 cells by whole cell patch-clamp method; assay type: cell-based
# Sequence of Voltage-dependent T-type calcium channel subunit alpha-1G (O43497 whole entry): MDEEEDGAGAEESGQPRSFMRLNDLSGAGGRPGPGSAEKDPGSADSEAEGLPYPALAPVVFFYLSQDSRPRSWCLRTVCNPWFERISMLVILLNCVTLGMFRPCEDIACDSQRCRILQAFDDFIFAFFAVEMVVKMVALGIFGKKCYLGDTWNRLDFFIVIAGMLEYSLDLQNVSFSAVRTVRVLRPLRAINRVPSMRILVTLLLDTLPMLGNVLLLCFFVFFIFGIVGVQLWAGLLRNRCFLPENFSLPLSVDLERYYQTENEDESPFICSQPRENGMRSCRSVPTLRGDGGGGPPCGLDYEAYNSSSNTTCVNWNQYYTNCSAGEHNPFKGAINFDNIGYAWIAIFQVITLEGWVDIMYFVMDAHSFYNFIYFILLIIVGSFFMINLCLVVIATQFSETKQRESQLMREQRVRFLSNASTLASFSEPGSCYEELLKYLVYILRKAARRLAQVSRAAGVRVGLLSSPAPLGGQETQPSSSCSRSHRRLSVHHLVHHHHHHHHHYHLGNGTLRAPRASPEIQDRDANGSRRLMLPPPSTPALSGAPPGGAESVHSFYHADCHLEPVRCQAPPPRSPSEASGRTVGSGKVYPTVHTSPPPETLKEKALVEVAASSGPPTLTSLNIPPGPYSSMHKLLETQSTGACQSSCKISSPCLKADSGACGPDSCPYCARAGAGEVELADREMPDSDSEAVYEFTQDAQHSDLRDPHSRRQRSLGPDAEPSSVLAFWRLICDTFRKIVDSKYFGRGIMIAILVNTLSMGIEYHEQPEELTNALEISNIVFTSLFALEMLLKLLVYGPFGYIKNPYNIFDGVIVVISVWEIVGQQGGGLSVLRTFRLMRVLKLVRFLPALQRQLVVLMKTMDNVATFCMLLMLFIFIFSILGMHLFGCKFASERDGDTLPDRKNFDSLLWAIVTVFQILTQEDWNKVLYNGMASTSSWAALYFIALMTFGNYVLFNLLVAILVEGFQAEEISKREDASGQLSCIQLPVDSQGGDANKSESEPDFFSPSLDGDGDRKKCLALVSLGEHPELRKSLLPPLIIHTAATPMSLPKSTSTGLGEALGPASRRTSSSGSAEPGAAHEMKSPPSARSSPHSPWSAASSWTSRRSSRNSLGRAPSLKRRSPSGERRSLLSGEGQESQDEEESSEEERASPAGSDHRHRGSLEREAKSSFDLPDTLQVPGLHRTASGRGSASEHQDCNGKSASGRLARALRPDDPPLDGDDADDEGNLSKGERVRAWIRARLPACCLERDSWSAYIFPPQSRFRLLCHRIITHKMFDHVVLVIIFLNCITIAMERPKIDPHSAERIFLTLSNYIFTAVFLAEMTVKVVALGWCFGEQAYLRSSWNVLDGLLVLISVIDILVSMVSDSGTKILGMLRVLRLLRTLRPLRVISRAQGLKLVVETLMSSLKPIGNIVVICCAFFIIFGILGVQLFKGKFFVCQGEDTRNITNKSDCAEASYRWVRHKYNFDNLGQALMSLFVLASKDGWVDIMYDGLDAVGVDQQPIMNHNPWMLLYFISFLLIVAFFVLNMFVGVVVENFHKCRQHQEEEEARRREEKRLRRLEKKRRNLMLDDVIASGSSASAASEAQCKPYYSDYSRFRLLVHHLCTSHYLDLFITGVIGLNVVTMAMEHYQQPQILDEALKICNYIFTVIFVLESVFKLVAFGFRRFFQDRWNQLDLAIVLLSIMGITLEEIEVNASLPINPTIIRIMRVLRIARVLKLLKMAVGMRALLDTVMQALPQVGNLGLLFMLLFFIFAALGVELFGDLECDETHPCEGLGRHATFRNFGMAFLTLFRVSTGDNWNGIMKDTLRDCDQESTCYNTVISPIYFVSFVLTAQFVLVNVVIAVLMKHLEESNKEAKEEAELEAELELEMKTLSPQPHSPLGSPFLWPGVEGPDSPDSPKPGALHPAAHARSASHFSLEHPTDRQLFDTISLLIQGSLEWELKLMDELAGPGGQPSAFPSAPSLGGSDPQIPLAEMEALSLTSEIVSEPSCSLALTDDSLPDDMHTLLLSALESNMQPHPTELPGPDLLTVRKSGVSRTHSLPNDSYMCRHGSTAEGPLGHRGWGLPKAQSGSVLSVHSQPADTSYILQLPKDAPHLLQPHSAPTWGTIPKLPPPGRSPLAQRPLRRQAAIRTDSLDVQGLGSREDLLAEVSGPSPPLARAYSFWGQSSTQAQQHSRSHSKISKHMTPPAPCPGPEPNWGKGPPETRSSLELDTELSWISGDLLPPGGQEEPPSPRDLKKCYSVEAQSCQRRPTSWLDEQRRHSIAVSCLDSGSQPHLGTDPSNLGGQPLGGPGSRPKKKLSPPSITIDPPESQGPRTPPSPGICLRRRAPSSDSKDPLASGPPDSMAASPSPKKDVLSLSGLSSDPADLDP
# Outline: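 HEK293 stably coexpressing Cav3.1 (alpha1G) and Kir2.1; whole-cell recording, 3–4 MΩ electrodes. Internal (mM): 130 KCl, 11 EGTA, 5 Mg-ATP, 10 HEPES, pH 7.4. External (mM): 140 NaCl, 2 CaCl2, 10 HEPES, 10 glucose, pH 7.4. Currents evoked every 15 s by 50 ms step from −100 to −30 mV. IC50 for peak-current inhibition fitted from dose–response curves, three independent experiments.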
GI50 (HT-29),GI50 (A549),GI50 (DU-145),GI50 (SK-MEL-2),GI50 (SK-OV-3),IC50 [1],Compound,Activity (Mus musculus)
1080 nM,2900 nM,4090 nM,1800 nM,3990 nM,,COC(=O)CC1c2ccccc2N=C(Nc2ccc(-c3ccccc3)cc2)N1CCCCCN (stereo unspecified),
2080 nM,3830 nM,3830 nM,4310 nM,4610 nM,,COC(=O)CC1c2ccccc2N=C(NCCCCCNC(=O)OC(C)(C)C)N1c1ccc(-c2ccccc2)cc1 (stereo unspecified),
610 nM,870 nM,2490 nM,690 nM,2760 nM,,CN(CCCCCN1CCCC1)C1=Nc2ccccc2C(CC(=O)NCc2ccccc2)N1c1ccc(-c2ccccc2)cc1 (stereo unspecified),
1710 nM,1930 nM,1710 nM,1730 nM,1950 nM,,O=C(CC1c2ccccc2N=C(N2CCCCC2)N1c1ccccc1)NCc1ccc(NS(=O)(=O)c2ccc(F)cc2)cc1 (stereo unspecified),
1700 nM,1870 nM,1790 nM,1590 nM,2010 nM,,CC(C)(C)OC(=O)NCCCCCN1C(Nc2ccc(-c3ccccc3)cc2)=Nc2ccccc2C1CC(=O)NCc1ccccc1 (stereo unspecified),
520 nM,1770 nM,1780 nM,1910 nM,1950 nM,,COC(=O)CC1c2ccccc2N=C(N(C)CCCCCN(C)C)N1c1ccc(-c2ccccc2)cc1 (stereo unspecified),
22300 nM,> 100000 nM,> 100000 nM,31600 nM,> 100000 nM,350 nM,CN(C)C1=Nc2ccccc2C(CC(=O)NCc2ccc([N+](=O)[O-])cc2)N1c1ccccc1 (stereo unspecified),
28300 nM,> 100000 nM,> 100000 nM,44000 nM,> 100000 nM,380 nM,CN(C)C1=Nc2ccccc2C(CC(=O)NCc2ccc(N)cc2)N1c1ccccc1 (stereo unspecified),
3150 nM,14300 nM,6520 nM,8530 nM,15600 nM,630 nM,Cc1ccc(S(=O)(=O)Nc2ccc(CNC(=O)CC3c4ccccc4N=C(N(C)C)N3c3ccccc3)cc2)cc1 (stereo unspecified),
13900 nM,24500 nM,17200 nM,17000 nM,26100 nM,1040 nM,CCN1C(N2CCCCC2)=Nc2ccccc2C1CC(=O)NCc1ccc(NS(=O)(=O)c2ccc(F)cc2)cc1 (stereo unspecified),
3180 nM,7740 nM,4260 nM,2020 nM,7180 nM,570 nM,CC(C)(C)OC(=O)NCCCCCNC1=Nc2ccccc2C(CC(=O)NCc2ccccc2)N1c1ccccc1 (stereo unspecified),
1670 nM,1830 nM,1640 nM,1480 nM,1610 nM,,CC(C)(C)OC(=O)NCCCCCNC1=Nc2ccccc2C(CC(=O)NCc2ccccc2)N1c1ccc(-c2ccccc2)cc1 (stereo unspecified),
210 nM,160 nM,60 nM,110 nM,120 nM,,COc1cccc2c1C(=O)c1c(O)c3c(c(O)c1C2=O)C[C@@](O)(C(=O)CO)C[C@@H]3O[C@H]1C[C@H](N)[C@H](O)[C@H](C)O1 (stereo in doubt) [DOXORUBICIN],

Compound,GI50 (HT-29),GI50 (A549),GI50 (DU-145),GI50 (SK-MEL-2),GI50 (SK-OV-3),IC50 [1],Activity (Mus musculus)
CN(C)CCCCCN(C)C1=Nc2ccccc2C(CC(=O)NCc2ccccc2)N1c1ccc(-c2ccccc2)cc1 (stereo unspecified),40 nM,170 nM,190 nM,480 nM,660 nM,,Non-toxic
